From PubChem BioAssay AID588557 (Sanford-Burnham Center for Chemical Genomics, 2011)
Activity calls are given as the source filed them.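 The calls were made as follows: active = cytotoxic IC50, the dose that kills half the cells, at 20 µM or lower; inactive = the rest.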

Each compound was assayed on CHO-CHOP cells viability, ATPLite luminescence, 6 h (assay: CHO-CHOP cell viability loss – 6 h exposure, ATPLite luminescence, cytotoxicity control for UPR apoptotic arm activator project, SAR follow-up (AID 588557)).
Outline: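 Assay system: CHO-CHOP reporter cells; Quantity: 500 cells/well; Buffer or medium: F12 medium with 10% fetal bovine serum; Times: overnight plating, 6 h compound exposure at 37 °C; Technique: ATP luminescence with ATPLite 1-Step reagent; Controls: tunicamycin 10 µg/mL positive, DMSO-only negative.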

With `CC(C)(C)C1CCN(S(=O)(=O)c2ccc(NC(=O)c3ccc([N+](=O)[O-])o3)cc2)CC1` as the compound, how does the IC50 read?
Its IC50 is > 80 µM (inactive).

For `O=C(Nc1ccc(S(=O)(=O)C2CCCCC2)cc1)c1ccc([N+](=O)[O-])o1`, which IC50 is on record?
Its IC50 is > 80 µM (inactive).

With `O=C(Nc1nc2c(Cl)cc(Cl)cc2s1)c1ccccn1` as the compound, how does the IC50 read?
Its IC50 is > 80 µM (inactive).

With `O=C(Nc1ccc(S(=O)(=O)N2CCCC2)cc1)c1ccc([N+](=O)[O-])o1` as the compound, how does the IC50 read?
Its IC50 is 74.6 µM (inactive).

`O=C(Nc1nc2cccc(F)c2s1)c1ccccn1` was tested. Which IC50 did it give?
The IC50 was 7.07 µM.

How did the IC50 turn out when `O=C(Nc1nc2c(F)cccc2s1)c1ccccn1` was run?
The IC50 was 4.42 µM.

How did the IC50 turn out when `O=C(Nc1nc2cc(F)ccc2s1)c1ccccn1` was run?
The IC50 was 2.7 µM.

With `O=C(Nc1ccc(S(=O)(=O)N2CCNCC2)cc1)c1ccc([N+](=O)[O-])o1` as the compound, how does the IC50 read?
The IC50 was > 80 µM (inactive).

With `O=C(Nc1ccc(S(=O)(=O)N2CCC3(CCCCC3)CC2)cc1)c1ccc([N+](=O)[O-])o1` as the compound, how does the IC50 read?
The IC50 was > 80 µM (inactive).

With `O=C(Nc1nc2ccc(F)c(F)c2s1)c1ccccn1` as the compound, how does the IC50 read?
Its IC50 is 13.4 µM.

Which IC50 does the source give for `O=C(Nc1ccc(S(=O)(=O)N2CCC(O)CC2)cc1)c1ccc([N+](=O)[O-])o1` here?
The IC50 was > 80 µM (inactive).

How did the IC50 turn out when `O=C(Nc1ccc(S(=O)(=O)N2CCC(Cl)CC2)cc1)c1ccc([N+](=O)[O-])o1` was run?
Its IC50 is > 80 µM (inactive).

For `CC1CN(S(=O)(=O)c2ccc(NC(=O)c3ccc([N+](=O)[O-])o3)cc2)CC(C)O1` (stereo not given), which IC50 is on record?
The IC50 was > 80 µM (inactive).

With `O=C(Nc1nc2cc(F)c(F)cc2s1)c1ccccn1` as the compound, how does the IC50 read?
The IC50 was 8.4 µM.

Which IC50 does the source give for `O=C(Nc1nc2ccc(Cl)cc2s1)c1ccccn1` here?
Its IC50 is 3.84 µM.

For `O=C(Nc1ccc(S(=O)(=O)N2CCOCC2)cc1)c1ccc([N+](=O)[O-])s1`, which IC50 is on record?
The IC50 was > 80 µM (inactive).

With `Cc1cc(C)c2nc(NC(=O)c3ccccn3)sc2c1` as the compound, how does the IC50 read?
Its IC50 is 16.2 µM.

With `O=C(Nc1ccc(S(=O)(=O)C2CCOCC2)cc1)c1ccc([N+](=O)[O-])o1` as the compound, how does the IC50 read?
The IC50 was > 80 µM (inactive).

`O=C(Nc1ccc(S(=O)(=O)c2ccccc2)cc1)c1ccc([N+](=O)[O-])o1` was tested. Which IC50 did it give?
Its IC50 is > 80 µM (inactive).

With `O=C(Nc1nc2ccc(C(F)(F)F)cc2s1)c1ccccn1` as the compound, how does the IC50 read?
The IC50 was 4.63 µM.

For `CC1(C)CCN(S(=O)(=O)c2ccc(NC(=O)c3ccc([N+](=O)[O-])o3)cc2)CC1`, which IC50 is on record?
Its IC50 is > 80 µM (inactive).

For `O=C(Nc1nc2ccc(F)cc2s1)c1ccccn1`, which IC50 is on record?
Its IC50 is 4.52 µM.

`CC1CCN(S(=O)(=O)c2ccc(NC(=O)c3ccc([N+](=O)[O-])o3)cc2)CC1` was tested. Which IC50 did it give?
The IC50 was > 80 µM (inactive).

For `O=C(Nc1nc2cc(F)cc(F)c2s1)c1ccccn1`, which IC50 is on record?
Its IC50 is 8.88 µM.

For `O=C(Nc1ccc(S(=O)(=O)N2CCCCC2)cc1)c1ccc([N+](=O)[O-])o1`, which IC50 is on record?
Its IC50 is > 80 µM (inactive).

For `O=C(Nc1ccc(S(=O)(=O)N2CCC(F)CC2)cc1)c1ccc([N+](=O)[O-])o1`, which IC50 is on record?
The IC50 was > 80 µM (inactive).

How did the IC50 turn out when `O=C(Nc1nc2c(F)c(F)ccc2s1)c1ccccn1` was run?
Its IC50 is 15.1 µM.

`O=C(Nc1nc2c(F)ccc(F)c2s1)c1ccccn1` was tested. Which IC50 did it give?
The IC50 was 23.6 µM (inactive).

For `O=C(Nc1ccc(S(=O)(=O)N2CCOCC2)cc1)c1ccc([N+](=O)[O-])o1`, which IC50 is on record?
Its IC50 is > 80 µM (inactive).

With `O=C(Nc1nc2c(F)cc(F)cc2s1)c1ccccn1` as the compound, how does the IC50 read?
Its IC50 is 9.57 µM.
